Assay results published in ChEMBL document CHEMBL1144562, “Synthesis of a new class of 2-anilino substituted nicotinyl arylsulfonylhydrazides as potential anticancer and antibacterial agents” (2007).
Values after ≈ are worked out from the molar mass of the structure shown.

Assays:
Assay type in all cases: functional
[1] = test system: SR; test: Antitumor activity against SR cells; details: Homo sapiens
Method in brief: (§1)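 Tested in the NCI 60-human-tumour-cell-line panel at five concentrations, in 10-fold dilutions from 10^-4 to 10^-8 M. Three parameters were taken from the dose-response data, each as log10 of the molar concentration: GI50 (50% net growth inhibition), TGI (total growth inhibition) and LC50 (50% net cell death).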

[2] = test system: EKVX; test: Antitumor activity against EKVX cells; details: Homo sapiens
[3] = Antitumor activity against LOX IMV1 cells; details: Homo sapiens
[4] = Antitumor activity against MALME 3M cells; details: Homo sapiens
[5] = test system: M14; test: Antitumor activity against M14 cells; details: Homo sapiens
[6] = test system: SK-MEL-5; test: Antitumor activity against SK-MEL-5 cells; details: Homo sapiens; method in brief: as §1
[7] = test system: UACC-257; test: Antitumor activity against UACC257 cells; details: Homo sapiens; method in brief: as §1
[8] = test system: UACC-62; test: Antitumor activity against UACC62 cells; details: Homo sapiens; method in brief: as §1
[9] = test system: OVCAR-3; test: Antitumor activity against OVCAR-3 cells; details: Homo sapiens
[10] = test system: OVCAR-8; test: Antitumor activity against OVCAR8 cells; details: Homo sapiens
[11] = test system: SK-OV-3; test: Antitumor activity against SKOV3 cells; details: Homo sapiens; method in brief: as §1
[12] = test system: CAKI-1; test: Antitumor activity against CAKI1 cells; details: Homo sapiens
[13] = test system: RXF 393; test: Antitumor activity against RXF393 cells; details: Homo sapiens
[14] = test system: SN12C; test: Antitumor activity against SN12C cells; details: Homo sapiens; method in brief: as §1
[15] = test system: TK-10; test: Antitumor activity against TK10 cells; details: Homo sapiens; method in brief: as §1
[16] = test system: PC-3; test: Antitumor activity against PC3 cells; details: Homo sapiens
[17] = test system: DU-145; test: Antitumor activity against DU145 cells; details: Homo sapiens
[18] = test system: MCF7; test: Antitumor activity against MCF7 cells; details: Homo sapiens
[19] = test system: MDA-MB-231; test: Antitumor activity against MDA-MB-231 cells; details: Homo sapiens
[20] = test system: Hs-578T; test: Antitumor activity against HS578T cells; details: Homo sapiens
[21] = test system: MDA-MB-435; test: Antitumor activity against MDA-MB-435 cells; details: Homo sapiens
[22] = test system: BT-549; test: Antitumor activity against BT549 cells; details: Homo sapiens
[23] = test system: T47D; test: Antitumor activity against T47D cells; details: Homo sapiens; method in brief: as §1
[24] = test system: Pseudomonas aeruginosa; test: Antibacterial activity against Pseudomonas aeruginosa MTCC 424 after 18 hrs; details: MTCC 424, 18 h
Method in brief: (§2)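 Disc diffusion (Kirby–Bauer) on Mueller-Hinton agar inoculated with fresh bacteria at 1-5 × 10^4 cfu mL-1. Compounds were dissolved in DMF at a range of concentrations, and discs were placed in triplicate. Plates were incubated at 30 °C for 18 h. MIC was taken as the lowest concentration giving no visible bacterial growth on the plate.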

[25] = test system: Staphylococcus epidermidis; test: Antibacterial activity against Staphylococcus epidermidis MTCC 435 after 18 hrs; details: MTCC 435, 18 h; method in brief: as §2
[26] = test system: Bacillus subtilis; test: Antibacterial activity against Bacillus subtilis MTCC 441 after 18 hrs; details: MTCC 441, 18 h; method in brief: as §2
[27] = test system: Vibrio; test: Antibacterial activity against Vibrio species after 18 hrs; method in brief: as §2
[28] = test system: 786-0; test: Antitumor activity against 786-0 cells; details: Homo sapiens
[29] = test system: CCRF-CEM; test: Antitumor activity against CCRF-CEM cells; details: Homo sapiens
[30] = test system: K562; test: Antitumor activity against K562 cells; details: Homo sapiens
[31] = test system: MOLT-4; test: Antitumor activity against MOLT4 cells; details: Homo sapiens
[32] = test system: HOP-92; test: Antitumor activity against HOP92 cells; details: Homo sapiens
[33] = Antitumor activity against NCI-H322 cells; details: Homo sapiens
[34] = test system: NCI-H460; test: Antitumor activity against NCI-H460 cells; details: Homo sapiens
[35] = test system: COLO 205; test: Antitumor activity against COLO205 cells; details: Homo sapiens
[36] = test system: SW-620; test: Antitumor activity against SW620 cells; details: Homo sapiens; method in brief: as §1
[37] = test system: SF-268; test: Antitumor activity against SF268 cells; details: Homo sapiens
[38] = test system: SF-295; test: Antitumor activity against SF295 cells; details: Homo sapiens
[39] = test system: SF-539; test: Antitumor activity against SF539 cells; details: Homo sapiens
[40] = test system: SNB-19; test: Antitumor activity against SNB19 cells; details: Homo sapiens; method in brief: as §1
[41] = test system: SNB-75; test: Antitumor activity against SNB75 cells; details: Homo sapiens; method in brief: as §1
[42] = test system: U-251; test: Antitumor activity against U251 cells; details: Homo sapiens; method in brief: as §1
[43] = read-out: Log LC50 (the source's name) (converted)

SMILES: CC(=O)Nc1ccc(S(=O)(=O)NNC(=O)c2cccnc2Nc2ccc(Cl)cc2)cc1
- GI50 [1]: 6.31 µM
- LC50 [1]: > 100 µM
- TGI ([1]; read-out: Log TGI (converted)): > 100 µM
- GI50 [2]: 49 µM
- LC50 [2]: > 100 µM
- TGI ([2]; read-out: Log TGI (converted)): > 100 µM
- GI50 [3]: 24 µM
- LC50 [3]: > 100 µM
- TGI ([3]; read-out: Log TGI (converted)): > 100 µM
- GI50 [4]: > 100 µM
- CC50 [4, 43]: > 100 µM
- TGI ([4]; read-out: Log TGI (converted)): > 100 µM
- GI50 [5]: 11.5 µM
- LC50 [5]: > 100 µM
- TGI ([5]; read-out: Log TGI (converted)): > 100 µM
- GI50 [6]: 5.62 µM
- LC50 [6]: > 100 µM
- TGI ([6]; read-out: Log TGI (converted)): > 100 µM
- GI50 [7]: 89.1 µM
- LC50 [7]: > 100 µM
- TGI ([7]; read-out: Log TGI (converted)): > 100 µM
- GI50 [8]: 8.91 µM
- LC50 [8]: > 100 µM
- TGI ([8]; read-out: Log TGI (converted)): > 100 µM
- GI50 [9]: 3.72 µM
- CC50 [9, 43]: > 100 µM
- TGI ([9]; read-out: Log TGI (converted)): > 100 µM
- GI50 [10]: 36.3 µM
- CC50 [10, 43]: > 100 µM
- TGI ([10]; read-out: Log TGI (converted)): > 100 µM
- GI50 [11]: 57.5 µM
- CC50 [11, 43]: > 100 µM
- TGI ([11]; read-out: Log TGI (converted)): > 100 µM
- GI50 [12]: 9.12 µM
- LC50 [12]: > 100 µM
- TGI ([12]; read-out: Log TGI (converted)): > 100 µM
- GI50 [13]: 37.2 µM
- LC50 [13]: > 100 µM
- TGI ([13]; read-out: Log TGI (converted)): > 100 µM
- GI50 [14]: 58.9 µM
- LC50 [14]: > 100 µM
- TGI ([14]; read-out: Log TGI (converted)): > 100 µM
- GI50 [15]: 25.1 µM
- LC50 [15]: > 100 µM
- TGI ([15]; read-out: Log TGI (converted)): > 100 µM
- GI50 [16]: 29.5 µM
- LC50 [16]: > 100 µM
- TGI ([16]; read-out: Log TGI (converted)): > 100 µM
- GI50 [17]: 34.7 µM
- LC50 [17]: > 100 µM
- TGI ([17]; read-out: Log TGI (converted)): > 100 µM
- GI50 [18]: 4.37 µM
- LC50 [18]: > 100 µM
- TGI ([18]; read-out: Log TGI (converted)): > 100 µM
- GI50 [19]: 41.7 µM
- LC50 [19]: > 100 µM
- TGI ([19]; read-out: Log TGI (converted)): > 100 µM
- GI50 [20]: 24 µM
- CC50 [20, 43]: > 100 µM
- TGI ([20]; read-out: Log TGI (converted)): > 100 µM
- GI50 [21]: 3.24 µM
- LC50 [21]: > 100 µM
- TGI ([21]; read-out: Log TGI (converted)): > 100 µM
- GI50 [22]: 25.1 µM
- LC50 [22]: > 100 µM
- TGI ([22]; read-out: Log TGI (converted)): > 100 µM
- GI50 [23]: 6.31 µM
- CC50 [23, 43]: > 100 µM
- TGI ([23]; read-out: Log TGI (converted)): > 100 µM
- MIC [24]: > 25 µg/mL
- MIC [25]: 22 µg/mL (≈ 47.8 µM)
- MIC [26]: 17 µg/mL (≈ 37 µM)
- MIC [27]: 18 µg/mL (≈ 39.1 µM)
- GI50 [28]: 47.9 µM
- LC50 (lethal concentration, 50%) [28]: > 100 µM
- TGI ([28]; read-out: Log TGI (converted)): > 100 µM
- LC50 [29]: > 100 µM
- TGI ([29]; read-out: Log TGI (converted)): > 100 µM
- GI50 ([29]; read-out: pGI50 (converted)): 21.4 µM
- GI50 [30]: 8.51 µM
- LC50 [30]: > 100 µM
- TGI ([30]; read-out: Log TGI (converted)): > 100 µM
- GI50 [31]: 50.1 µM
- LC50 [31]: > 100 µM
- TGI ([31]; read-out: Log TGI (converted)): > 100 µM
- GI50 [32]: > 100 µM
- CC50 [32, 43]: > 100 µM
- TGI ([32]; read-out: Log TGI (converted)): > 100 µM
- GI50 [33]: > 100 µM
- CC50 [33, 43]: > 100 µM
- TGI ([33]; read-out: Log TGI (converted)): > 100 µM
- GI50 [34]: 4.68 µM
- LC50 [34]: > 100 µM
- TGI ([34]; read-out: Log TGI (converted)): > 100 µM
- GI50 [35]: 10.2 µM
- LC50 [35]: > 100 µM
- TGI ([35]; read-out: Log TGI (converted)): 57.5 µM
- GI50 [36]: 7.59 µM
- CC50 [36, 43]: > 100 µM
- TGI ([36]; read-out: Log TGI (converted)): > 100 µM
- GI50 [37]: 21.9 µM
- LC50 [37]: > 100 µM
- TGI ([37]; read-out: Log TGI (converted)): > 100 µM
- GI50 [38]: 3.47 µM
- CC50 [38, 43]: > 100 µM
- TGI ([38]; read-out: Log TGI (converted)): > 100 µM
- GI50 [39]: 15.5 µM
- LC50 [39]: > 100 µM
- TGI ([39]; read-out: Log TGI (converted)): 75.9 µM
- GI50 [40]: 14.1 µM
- CC50 [40, 43]: > 100 µM
- TGI ([40]; read-out: Log TGI (converted)): > 100 µM
- GI50 [41]: 5.5 µM
- CC50 [41, 43]: > 100 µM
- TGI ([41]; read-out: Log TGI (converted)): > 100 µM
- GI50 [42]: 24 µM
- LC50 [42]: > 100 µM
- TGI ([42]; read-out: Log TGI (converted)): > 100 µM
